Data taken from ChEMBL document CHEMBL1158122, “Anti-inflammatory, anti-tumor-promoting, and cytotoxic activities of constituents of marigold (Calendula officinalis) flowers” (J Nat Prod, 2006).

What was measured:
[1] = Cytotoxicity against human Raji cells assessed as cell viability at 10 molar ratio; format: cell-based; settings: read-out: Activity
Procedure, shortened: (§1)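 Raji cells were treated with 32 pmol TPA to induce EBV early antigen activation. The test agent was added at 10, 100, 500 or 1000 mol ratio relative to TPA, and Raji cell viability was measured alongside EA activation.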

COLO 205 = experiment: Cytotoxicity against human COLO205 cells after 48 hrs by SRB assay; format: functional; settings: COLO 205, 48 h
NCI-H226 = experiment: Cytotoxicity against human NCI-H226 cells after 48 hrs by SRB assay; format: functional; settings: NCI-H226, 48 h
NCI-H522 = experiment: Cytotoxicity against human NCI-H522 cells after 48 hrs by SRB assay; format: functional; settings: NCI-H522, 48 h
[2] = Cytotoxicity against human SK MEL28 cells after 48 hrs by SRB assay; format: functional; settings: SK-MEL-28, 48 h
PC-3 = experiment: Cytotoxicity against human PC-3 cells after 48 hrs by SRB assay; format: functional; settings: PC-3, 48 h
NCI/ADR-RES = experiment: Cytotoxicity against human NCI/ADR-RES cells after 48 hrs by SRB assay; format: functional
HCT-15 = experiment: Cytotoxicity against human HCT-15 cells after 48 hrs by SRB assay; format: functional; settings: HCT-15, 48 h
Raji [3] = experiment: Inhibition of TPA-induced EBV-early antigen activation in human Raji cells at 100 molar ratio relative to TPA; format: cell-based; parameters: scale not given: the % may be the effect or the level left; settings: human gammaherpesvirus 4
[4] = Cytotoxicity against human Raji cells assessed as cell viability at 1000 molar ratio; format: cell-based; settings: read-out: Activity; procedure, shortened: as §1
HL-60 = experiment: Cytotoxicity against human HL-60 cells after 48 hrs by SRB assay; format: functional; settings: HL-60, 48 h
MCF7 = experiment: Cytotoxicity against human MCF7 cells after 48 hrs by SRB assay; format: functional; settings: MCF7, 48 h
T47D = experiment: Cytotoxicity against human T47D cells after 48 hrs by SRB assay; format: functional
Procedure, shortened: (§2)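 Tested in the NCI panel of 60 human tumour cell lines covering lung, colon, melanoma, renal, ovarian, breast and leukaemia. At least five concentrations were run in 10-fold dilutions starting from 10^-4 M. Exposure was continuous for 48 h. Growth or viability was estimated by sulforhodamine B protein staining, and GI50 values were reported.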

MOLT-4 = experiment: Cytotoxicity against human MOLT-4 cells after 48 hrs by SRB assay; format: functional; settings: MOLT-4, 48 h
HCC 2998 = experiment: Cytotoxicity against human HCC2998 cells after 48 hrs by SRB assay; format: functional; settings: HCC 2998, 48 h
ACHN = experiment: Cytotoxicity against human ACHN cells after 48 hrs by SRB assay; format: functional
TK-10 = experiment: Cytotoxicity against human TK-10 cells after 48 hrs by SRB assay; format: functional; settings: TK-10, 48 h; procedure, shortened: as §2
IGROV-1 = experiment: Cytotoxicity against human IGROV1 cells after 48 hrs by SRB assay; format: functional; settings: IGROV-1, 48 h
OVCAR-3 = experiment: Cytotoxicity against human OVCAR-3 cells after 48 hrs by SRB assay; format: functional; settings: OVCAR-3, 48 h
[5] = Cytotoxicity against human Hs 578T cells after 48 hrs by SRB assay; format: functional
UACC-62 = experiment: Cytotoxicity against human UACC-62 cells after 48 hrs by SRB assay; format: functional; settings: UACC-62, 48 h; procedure, shortened: as §2
KM12 = experiment: Cytotoxicity against human KM12 cells after 48 hrs by SRB assay; format: functional; settings: KM12, 48 h
OVCAR-5 = experiment: Cytotoxicity against human OVCAR5 cells after 48 hrs by SRB assay; format: functional; settings: OVCAR-5, 48 h
EKVX = experiment: Cytotoxicity against human EKVX cells after 48 hrs by SRB assay; format: functional
SW-620 = experiment: Cytotoxicity against human SW620 cells after 48 hrs by SRB assay; format: functional; settings: SW-620, 48 h
OVCAR-8 = experiment: Cytotoxicity against human OVCAR8 cells after 48 hrs by SRB assay; format: functional; settings: OVCAR-8, 48 h
[6] = Cytotoxicity against human Raji cells assessed as cell viability at 100 molar ratio; format: cell-based; settings: read-out: Activity; procedure, shortened: as §1
SN12C = experiment: Cytotoxicity against human SN12C cells after 48 hrs by SRB assay; format: functional
RXF 393 = experiment: Cytotoxicity against human […] cells after 48 hrs by SRB assay; format: functional; settings: RXF 393, 48 h
LOX IMVI = experiment: Cytotoxicity against human LOX IMVI cells after 48 hrs by SRB assay; format: functional
NCI-H322M = experiment: Cytotoxicity against human NCI-H322M cells after 48 hrs by SRB assay; format: functional
UO-31 = experiment: Cytotoxicity against human UO-31 cells after 48 hrs by SRB assay; format: functional; settings: UO-31, 48 h; procedure, shortened: as §2
SK-MEL-5 = experiment: Cytotoxicity against human SK-MEL-5 cells after 48 hrs by SRB assay; format: functional; settings: SK-MEL-5, 48 h
SK-MEL-2 = experiment: Cytotoxicity against human SK-MEL-2 cells after 48 hrs by SRB assay; format: functional; settings: SK-MEL-2, 48 h
SNB-19 = experiment: Cytotoxicity against human SNB-19 cells after 48 hrs by SRB assay; format: functional; settings: SNB-19, 48 h
786-0 = experiment: Cytotoxicity against human 786-0 cells after 48 hrs by SRB assay; format: functional; settings: 786-0, 48 h
Raji [7] = experiment: Inhibition of TPA-induced EBV-early antigen activation in human Raji cells at 1000 molar ratio relative to TPA; format: cell-based; parameters: scale not given: the % may be the effect or the level left; settings: human gammaherpesvirus 4
Malme-3M = experiment: Cytotoxicity against human MALME-3M cells after 48 hrs by SRB assay; format: functional
K562 = experiment: Cytotoxicity against human K-562 cells after 48 hrs by SRB assay; format: functional; settings: K562, 48 h
A549 = experiment: Cytotoxicity against human A549 cells after 48 hrs by SRB assay; format: functional; settings: A549, 48 h
MDA-MB-231 = experiment: Cytotoxicity against human MDA-MB-231 cells after 48 hrs by SRB assay; format: functional; settings: MDA-MB-231, 48 h
CAKI-1 = experiment: Cytotoxicity against human Caki-1 cells after 48 hrs by SRB assay; format: functional; settings: CAKI-1, 48 h
[8] = Cytotoxicity against human Raji cells assessed as cell viability at 500 molar ratio; format: cell-based; settings: read-out: Activity; procedure, shortened: as §1
[9] = Cytotoxicity against human HCT 116 cells after 48 hrs by SRB assay; format: functional; settings: HCT-116, 48 h
HOP-62 = experiment: Cytotoxicity against human HOP-62 cells after 48 hrs by SRB assay; format: functional; settings: HOP-62, 48 h
NCI-H23 = experiment: Cytotoxicity against human NCI-H23 cells after 48 hrs by SRB assay; format: functional; settings: NCI-H23, 48 h
MDA-MB-435 = experiment: Cytotoxicity against human MDA-MB-435 cells after 48 hrs by SRB assay; format: functional; settings: MDA-MB-435, 48 h
NCI-H460 = experiment: Cytotoxicity against human NCI-H460 cells after 48 hrs by SRB assay; format: functional; settings: NCI-H460, 48 h
BT-549 = experiment: Cytotoxicity against human BT-549 cells after 48 hrs by SRB assay; format: functional; settings: BT-549, 48 h
HT-29 = experiment: Cytotoxicity against human HT-29 cells after 48 hrs by SRB assay; format: functional; settings: HT-29, 48 h
UACC-257 = experiment: Cytotoxicity against human UACC-257 cells after 48 hrs by SRB assay; format: functional; settings: UACC-257, 48 h; procedure, shortened: as §2
CCRF-CEM = experiment: Cytotoxicity against human CCRF-CEM cells after 48 hrs by SRB assay; format: functional
SF-268 = experiment: Cytotoxicity against human SF-268 cells after 48 hrs by SRB assay; format: functional; settings: SF-268, 48 h
Raji [10] = experiment: Inhibition of TPA-induced EBV-early antigen activation in human Raji cells at 10 molar ratio relative to TPA; format: cell-based; parameters: scale not given: the % may be the effect or the level left; settings: human gammaherpesvirus 4
Raji [11] = experiment: Inhibition of TPA-induced EBV-early antigen activation in human Raji cells at 500 molar ratio relative to TPA; format: cell-based; parameters: scale not given: the % may be the effect or the level left; settings: human gammaherpesvirus 4
U-251 = experiment: Cytotoxicity against human U251 cells after 48 hrs by SRB assay; format: functional; settings: U-251, 48 h; procedure, shortened: as §2
[12] = Inhibition of TPA-induced EBV-early antigen activation in human Raji cells relative to TPA; format: cell-based, human gammaherpesvirus 4

Structure (SMILES): COC(=O)[C@H]1O[C@@H](O[C@H]2CC[C@]3(C)[C@H]4CC=C5[C@@H]6CC(C)(C)CC[C@]6(C(=O)O)CC[C@@]5(C)[C@]4(C)CC[C@H]3C2(C)C)[C@H](O)[C@@H](O[C@@H]2O[C@H](CO)[C@H](O)[C@H](O)[C@H]2O)[C@@H]1O
- viability at 10 molar ratio [1]: > 80%
- GI50 (COLO 205): 8.64 µM
- GI50 (NCI-H226): 6.18 µM
- GI50 (NCI-H522): 10.5 µM
- GI50 [2]: 10.2 µM
- GI50 (PC-3): 6.43 µM
- GI50 (NCI/ADR-RES): 7.24 µM
- GI50 (HCT-15): 6.57 µM
- Activity (Raji [3]): 71.2%
- viability at 1000 molar ratio [4]: 70%
- GI50 (HL-60): 6.92 µM
- GI50 (MCF7): 9.93 µM
- GI50 (T47D): 8.16 µM
- GI50 (MOLT-4): 2.17 µM
- GI50 (HCC 2998): 7.14 µM
- GI50 (ACHN): 5.99 µM
- GI50 (TK-10): 7.22 µM
- GI50 (IGROV-1): 20.1 µM
- GI50 (OVCAR-3): 13.9 µM
- GI50 [5]: 8.77 µM
- GI50 (UACC-62): 6.23 µM
- GI50 (KM12): 8.83 µM
- GI50 (OVCAR-5): 7.31 µM
- GI50 (EKVX): 6.59 µM
- GI50 (SW-620): 7.28 µM
- GI50 (OVCAR-8): 9.96 µM
- viability at 100 molar ratio [6]: > 80%
- GI50 (SN12C): 6.34 µM
- GI50 (RXF 393): 11.3 µM
- GI50 (LOX IMVI): 6.27 µM
- GI50 (NCI-H322M): 7.59 µM
- GI50 (UO-31): 33.3 µM
- GI50 (SK-MEL-5): 6.14 µM
- GI50 (SK-MEL-2): 11.9 µM
- GI50 (SNB-19): 6.82 µM
- GI50 (786-0): 6.36 µM
- Activity (Raji [7]): 10%
- GI50 (Malme-3M): 6.22 µM
- GI50 (K562): 8.17 µM
- GI50 (A549): 7.22 µM
- GI50 (MDA-MB-231): 7.28 µM
- GI50 (CAKI-1): 12.2 µM
- viability at 500 molar ratio [8]: > 80%
- GI50 [9]: 6.39 µM
- GI50 (HOP-62): 6.21 µM
- GI50 (NCI-H23): 6.46 µM
- GI50 (MDA-MB-435): 13.3 µM
- GI50 (NCI-H460): 11.5 µM
- GI50 (BT-549): 6.93 µM
- GI50 (HT-29): 12.4 µM
- GI50 (UACC-257): 6.89 µM
- GI50 (CCRF-CEM): 5.79 µM
- GI50 (SF-268): 7.56 µM
- Activity (Raji [10]): 100%
- Activity (Raji [11]): 47.2%
- GI50 (U-251): 6.08 µM
- IC50 [12]: 479 molar ratio
